{"source": "ChEMBL document CHEMBL1132360", "about": "“N-Substituted (2,3-dihydro-1,4-benzodioxin-2-yl)methylamine derivatives as D(2) antagonists/5-HT(1A) partial agonists with potential as atypical antipsychotic agents” (J Med Chem, 1999)", "key": {"[1]": {"biological_target": "T1, Alpha-2A adrenergic receptor (Rattus norvegicus, UniProt P22909)", "T1 sequence (P22909 whole entry)": "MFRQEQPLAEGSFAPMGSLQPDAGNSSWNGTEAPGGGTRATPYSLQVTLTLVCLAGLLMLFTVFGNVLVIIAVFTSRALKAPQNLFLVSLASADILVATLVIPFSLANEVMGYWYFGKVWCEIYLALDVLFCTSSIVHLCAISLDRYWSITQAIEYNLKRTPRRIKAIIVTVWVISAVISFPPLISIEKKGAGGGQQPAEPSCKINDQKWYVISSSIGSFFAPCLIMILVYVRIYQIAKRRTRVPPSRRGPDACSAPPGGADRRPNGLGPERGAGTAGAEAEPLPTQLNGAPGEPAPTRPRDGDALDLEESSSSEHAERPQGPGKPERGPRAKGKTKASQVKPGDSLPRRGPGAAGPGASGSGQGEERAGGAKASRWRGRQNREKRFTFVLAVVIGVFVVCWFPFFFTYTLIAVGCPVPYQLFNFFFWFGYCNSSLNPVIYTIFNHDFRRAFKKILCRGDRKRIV", "assay": "The compound was tested for binding affinity against alpha-2D adrenergic receptor"}, "[2]": {"biological_target": "5-hydroxytryptamine receptor 1B (Sus scrofa, UniProt P79399)", "sequence (P79399 whole entry)": "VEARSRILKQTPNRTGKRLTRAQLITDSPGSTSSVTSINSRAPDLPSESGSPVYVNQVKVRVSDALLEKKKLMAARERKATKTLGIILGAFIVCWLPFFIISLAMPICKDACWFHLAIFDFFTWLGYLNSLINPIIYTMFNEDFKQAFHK", "assay": "The compound was tested for binding affinity against 5-hydroxytryptamine 1B receptor", "outline": "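Pig caudate membranes washed at 37 °C to remove endogenous 5-HT, in 50 mM Tris-HCl pH 7.7. Incubated 45 min at 25 °C with 4 nM [3H]sumatriptan plus CaCl2, pargyline and ascorbate, test agent at 10^-6 M; 10 μM 5-HT for nonspecific binding. Filtration, scintillation counting; percent displacement of specific binding.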"}, "D(3) dopamine receptor": {"biological_target": "D(3) dopamine receptor (Homo sapiens, UniProt P35462)", "sequence (P35462 whole entry)": "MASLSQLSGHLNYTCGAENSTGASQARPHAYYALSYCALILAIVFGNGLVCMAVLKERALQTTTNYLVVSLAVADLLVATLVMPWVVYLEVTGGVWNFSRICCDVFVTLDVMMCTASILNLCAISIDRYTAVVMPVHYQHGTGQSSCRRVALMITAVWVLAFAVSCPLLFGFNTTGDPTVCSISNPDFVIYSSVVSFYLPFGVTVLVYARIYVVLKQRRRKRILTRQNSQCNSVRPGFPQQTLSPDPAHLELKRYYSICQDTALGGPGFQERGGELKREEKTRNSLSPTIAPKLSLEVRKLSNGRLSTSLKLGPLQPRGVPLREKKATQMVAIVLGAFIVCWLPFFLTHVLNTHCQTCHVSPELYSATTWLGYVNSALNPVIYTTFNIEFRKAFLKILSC", "assay": "The compound was tested for binding affinity against human Dopamine receptor D3"}, "D(1B) dopamine receptor": {"biological_target": "D(1B) dopamine receptor (Homo sapiens, UniProt P21918)", "sequence (P21918 whole entry)": "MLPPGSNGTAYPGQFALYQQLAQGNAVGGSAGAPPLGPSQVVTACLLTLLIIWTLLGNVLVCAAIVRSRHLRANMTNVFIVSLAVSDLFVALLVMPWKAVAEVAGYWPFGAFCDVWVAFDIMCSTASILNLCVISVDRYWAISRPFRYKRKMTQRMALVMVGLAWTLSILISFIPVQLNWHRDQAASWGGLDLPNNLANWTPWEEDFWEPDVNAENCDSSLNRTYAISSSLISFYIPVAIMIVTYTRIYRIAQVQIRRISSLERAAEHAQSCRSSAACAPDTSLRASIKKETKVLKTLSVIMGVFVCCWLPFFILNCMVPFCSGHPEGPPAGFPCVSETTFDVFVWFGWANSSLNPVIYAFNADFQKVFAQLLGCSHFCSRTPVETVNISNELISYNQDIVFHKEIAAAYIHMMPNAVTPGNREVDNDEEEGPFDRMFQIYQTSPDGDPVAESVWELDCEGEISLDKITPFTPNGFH", "assay": "The compound was tested for binding affinity against human Dopamine receptor D5"}, "[3]": {"biological_target": "5-hydroxytryptamine receptor 2A (Rattus norvegicus, UniProt P14842)", "sequence (P14842 whole entry)": "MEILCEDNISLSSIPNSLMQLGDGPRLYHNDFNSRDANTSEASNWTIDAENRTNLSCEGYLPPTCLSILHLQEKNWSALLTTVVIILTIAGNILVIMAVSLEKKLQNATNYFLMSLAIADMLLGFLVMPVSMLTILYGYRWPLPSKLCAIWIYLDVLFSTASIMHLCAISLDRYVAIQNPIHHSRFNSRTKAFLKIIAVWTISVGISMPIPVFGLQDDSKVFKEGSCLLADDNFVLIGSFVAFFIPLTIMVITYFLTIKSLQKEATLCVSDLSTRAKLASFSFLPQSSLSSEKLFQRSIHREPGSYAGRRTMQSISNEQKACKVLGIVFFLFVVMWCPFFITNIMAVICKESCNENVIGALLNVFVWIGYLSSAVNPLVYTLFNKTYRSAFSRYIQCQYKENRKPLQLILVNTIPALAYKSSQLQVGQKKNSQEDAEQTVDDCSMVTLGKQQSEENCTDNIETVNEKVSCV", "assay": "The compound was tested for binding affinity against 5-hydroxytryptamine 2A receptor"}, "[4]": {"assay": "The compound was tested for binding affinity against MCB receptor"}, "D(1A) dopamine receptor": {"biological_target": "D(1A) dopamine receptor (Homo sapiens, UniProt P21728)", "sequence (P21728 whole entry)": "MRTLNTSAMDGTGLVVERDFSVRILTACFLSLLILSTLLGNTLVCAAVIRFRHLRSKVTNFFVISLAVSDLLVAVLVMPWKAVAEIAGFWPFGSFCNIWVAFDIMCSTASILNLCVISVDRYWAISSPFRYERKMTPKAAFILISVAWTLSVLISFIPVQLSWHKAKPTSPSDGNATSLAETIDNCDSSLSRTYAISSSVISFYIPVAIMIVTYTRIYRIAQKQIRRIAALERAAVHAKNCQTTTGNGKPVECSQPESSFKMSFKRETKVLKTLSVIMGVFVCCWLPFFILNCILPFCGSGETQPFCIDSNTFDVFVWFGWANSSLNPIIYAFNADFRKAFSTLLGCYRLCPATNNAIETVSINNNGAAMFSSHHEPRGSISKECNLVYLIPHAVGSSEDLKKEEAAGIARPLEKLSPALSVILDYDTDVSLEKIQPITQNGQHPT", "assay": "The compound was tested for binding affinity against human Dopamine receptor D1"}, "Histamine H1 receptor": {"biological_target": "Histamine H1 receptor (Rattus norvegicus, UniProt P31390)", "sequence (P31390 whole entry)": "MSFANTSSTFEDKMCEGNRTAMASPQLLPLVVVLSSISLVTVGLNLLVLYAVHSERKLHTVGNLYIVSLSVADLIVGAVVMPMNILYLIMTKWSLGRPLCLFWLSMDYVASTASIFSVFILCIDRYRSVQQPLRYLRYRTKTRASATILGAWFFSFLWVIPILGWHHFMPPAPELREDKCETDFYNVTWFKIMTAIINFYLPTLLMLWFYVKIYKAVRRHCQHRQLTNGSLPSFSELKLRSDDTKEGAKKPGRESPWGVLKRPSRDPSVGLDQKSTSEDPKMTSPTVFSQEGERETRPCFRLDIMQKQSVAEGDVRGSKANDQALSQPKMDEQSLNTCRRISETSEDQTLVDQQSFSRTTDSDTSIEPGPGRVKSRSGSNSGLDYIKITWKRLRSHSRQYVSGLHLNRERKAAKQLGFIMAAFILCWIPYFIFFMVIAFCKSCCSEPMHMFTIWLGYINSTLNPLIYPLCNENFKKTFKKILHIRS", "assay": "The compound was tested for binding affinity against H1 receptor"}, "Rattus norvegicus": {"tested_on": "Rattus norvegicus", "assay": "The compound was tested in vivo for induction of catalepsy in rat after ip administration", "type": "functional", "outline": "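Male rats (130–190 g), groups of five, injected ip with compound solution (1 mL/kg). Catalepsy assessed at three times by placing each paw on a 45 mm rubber bung; a paw held 15 s scores 1 (group maximum 20 = 100%). ED50 from percent catalepsy at the final reading, by adapted Litchfield–Wilcoxon.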"}, "D(2) dopamine receptor": {"biological_target": "D(2) dopamine receptor (Homo sapiens, UniProt P14416)", "sequence (P14416 whole entry)": "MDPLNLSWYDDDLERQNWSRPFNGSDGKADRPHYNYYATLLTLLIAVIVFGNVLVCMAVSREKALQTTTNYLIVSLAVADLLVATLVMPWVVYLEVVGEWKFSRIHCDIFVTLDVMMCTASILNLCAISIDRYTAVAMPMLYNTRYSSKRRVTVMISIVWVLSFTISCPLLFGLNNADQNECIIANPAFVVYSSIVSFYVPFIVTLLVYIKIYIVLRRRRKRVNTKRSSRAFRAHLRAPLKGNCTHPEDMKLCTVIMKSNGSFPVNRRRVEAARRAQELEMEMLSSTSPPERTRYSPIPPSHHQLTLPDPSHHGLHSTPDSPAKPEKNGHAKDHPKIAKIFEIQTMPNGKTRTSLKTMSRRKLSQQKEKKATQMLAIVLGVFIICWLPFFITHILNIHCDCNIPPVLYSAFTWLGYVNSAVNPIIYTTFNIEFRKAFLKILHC", "assay": "The compound was tested for binding affinity against human Dopamine receptor D2L"}, "[5]": {"biological_target": "Serotonin 4 (5-HT4) receptor (Sus scrofa, UniProt Q6Q253)", "sequence (Q6Q253 whole entry)": "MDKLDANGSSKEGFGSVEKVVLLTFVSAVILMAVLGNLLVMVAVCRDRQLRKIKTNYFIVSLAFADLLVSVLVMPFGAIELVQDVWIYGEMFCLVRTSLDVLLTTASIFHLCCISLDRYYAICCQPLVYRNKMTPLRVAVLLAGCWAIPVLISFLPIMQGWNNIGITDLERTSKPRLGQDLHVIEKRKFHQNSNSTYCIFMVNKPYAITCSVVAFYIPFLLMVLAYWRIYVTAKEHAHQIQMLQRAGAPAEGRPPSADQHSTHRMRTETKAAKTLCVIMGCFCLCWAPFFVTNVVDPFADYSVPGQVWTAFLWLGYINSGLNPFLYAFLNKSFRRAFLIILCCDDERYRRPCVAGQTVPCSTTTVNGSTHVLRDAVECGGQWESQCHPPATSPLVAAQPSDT", "assay": "The compound was tested for binding affinity against 5-hydroxytryptamine 4 receptor"}, "[6]": {"biological_target": "T2, Adrenergic receptor alpha-1 (Homo sapiens, UniProt P35348+P25100+P35368)", "T2 sequence (P35348 whole entry)": "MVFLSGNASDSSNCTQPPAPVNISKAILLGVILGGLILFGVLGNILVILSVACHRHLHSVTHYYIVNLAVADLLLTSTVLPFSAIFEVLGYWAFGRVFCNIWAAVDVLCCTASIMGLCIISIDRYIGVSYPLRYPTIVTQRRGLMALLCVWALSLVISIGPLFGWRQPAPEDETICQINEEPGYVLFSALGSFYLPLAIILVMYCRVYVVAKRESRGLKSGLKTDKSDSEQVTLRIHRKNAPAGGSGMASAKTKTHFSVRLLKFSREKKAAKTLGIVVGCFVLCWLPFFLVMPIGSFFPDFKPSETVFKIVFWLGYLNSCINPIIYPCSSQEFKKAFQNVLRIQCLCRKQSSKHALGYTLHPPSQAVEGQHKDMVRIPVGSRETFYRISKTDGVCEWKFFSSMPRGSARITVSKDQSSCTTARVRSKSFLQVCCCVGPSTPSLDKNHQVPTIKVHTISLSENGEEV", "T2 sequence (P25100 whole entry)": "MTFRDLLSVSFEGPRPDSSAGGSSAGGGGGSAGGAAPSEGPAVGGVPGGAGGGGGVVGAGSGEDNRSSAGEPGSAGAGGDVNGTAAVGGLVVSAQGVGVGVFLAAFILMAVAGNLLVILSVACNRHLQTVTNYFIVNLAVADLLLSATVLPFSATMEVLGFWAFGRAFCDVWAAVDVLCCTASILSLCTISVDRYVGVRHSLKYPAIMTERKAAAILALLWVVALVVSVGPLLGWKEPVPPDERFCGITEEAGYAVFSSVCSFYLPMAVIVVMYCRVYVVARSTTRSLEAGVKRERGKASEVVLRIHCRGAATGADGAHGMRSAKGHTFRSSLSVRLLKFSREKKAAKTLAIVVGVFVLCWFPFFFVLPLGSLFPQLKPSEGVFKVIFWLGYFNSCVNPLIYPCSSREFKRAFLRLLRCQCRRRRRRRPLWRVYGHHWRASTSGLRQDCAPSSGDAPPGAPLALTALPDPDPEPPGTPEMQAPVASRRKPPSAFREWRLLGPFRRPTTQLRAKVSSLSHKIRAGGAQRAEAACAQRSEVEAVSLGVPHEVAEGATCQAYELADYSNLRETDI", "T2 sequence (P35368 whole entry)": "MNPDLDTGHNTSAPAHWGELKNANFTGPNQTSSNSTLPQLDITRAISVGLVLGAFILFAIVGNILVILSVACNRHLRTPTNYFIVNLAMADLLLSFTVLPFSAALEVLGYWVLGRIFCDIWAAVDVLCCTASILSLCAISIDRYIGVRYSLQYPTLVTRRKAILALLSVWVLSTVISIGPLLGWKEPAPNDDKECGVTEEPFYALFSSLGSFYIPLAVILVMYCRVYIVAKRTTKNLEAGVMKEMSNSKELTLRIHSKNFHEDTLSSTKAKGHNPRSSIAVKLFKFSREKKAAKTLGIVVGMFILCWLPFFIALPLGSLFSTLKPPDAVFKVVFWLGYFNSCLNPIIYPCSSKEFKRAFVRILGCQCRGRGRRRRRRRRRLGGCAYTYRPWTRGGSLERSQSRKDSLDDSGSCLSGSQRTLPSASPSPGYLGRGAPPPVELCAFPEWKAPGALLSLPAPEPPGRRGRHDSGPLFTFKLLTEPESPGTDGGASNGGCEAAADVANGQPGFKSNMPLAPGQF", "assay": "The compound was tested for binding affinity against human Alpha-1 adrenergic receptor", "type": "protein assay", "outline": "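Postmortem human cortex membranes, stored at −80 °C, assayed in 50 mM Tris-HCl pH 7.6. Incubated with 0.1 nM [3H]prazosin for 30 min at 30 °C, test agent at 10^-6 M or 10 concentrations; 5 μM phentolamine for nonspecific binding. IC50 by curve fitting, converted to Ki (Cheng–Prusoff).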"}}, "data": [{"smiles": "COc1ccccc1N1CCC(CNCC2COc3ccc(Cl)cc3O2)CC1", "note": "(configuration not stated)", "values": [{"measurement": "Ki", "setting": "[1]", "value": "> 500", "unit": "nM"}, {"measurement": "Ki", "setting": "[2]", "value": "> 1000", "unit": "nM"}, {"measurement": "Ki", "setting": "D(3) dopamine receptor", "value": 1.6, "unit": "nM"}, {"measurement": "Ki", "setting": "D(1B) dopamine receptor", "value": "> 1000", "unit": "nM"}, {"measurement": "Ki", "setting": "[3]", "value": "> 500", "unit": "nM"}, {"measurement": "Ki", "setting": "[4]", "value": "> 1000", "unit": "nM"}, {"measurement": "Ki", "setting": "D(1A) dopamine receptor", "value": "> 1000", "unit": "nM"}, {"measurement": "Ki", "setting": "Histamine H1 receptor", "value": "> 1000", "unit": "nM"}, {"measurement": "ED50", "setting": "Rattus norvegicus", "value": 188, "unit": "mg/kg"}, {"measurement": "Ki", "setting": "D(2) dopamine receptor", "value": 13.2, "unit": "nM"}, {"measurement": "Ki", "setting": "[5]", "value": "> 1000", "unit": "nM"}, {"measurement": "Ki", "setting": "[6]", "value": 181, "unit": "nM"}]}]}
